ChEMBL document CHEMBL5149984, “Discovery of HN37 as a Potent and Chemically Stable Antiepileptic Drug Candidate” (J Med Chem, 2021)

Legend:
[1] = molecular target: Potassium voltage-gated channel subfamily KQT member 2/member 3 (Rattus norvegicus) (UniProt O88943+O88944); test: Agonist activity at rat KCNQ2/3 channel expressed in CHO cells assessed as amplitude change of outward current at 10 uM by patch clamp method; assay type: cell-based; conditions: filed as agonist
Outline: (§1)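 Whole-cell patch clamp at room temperature on CHO cells (DMEM/F12, 10% FBS) transiently co-transfected with EGFP and hKCNQ1, rKCNQ2, rKCNQ3 A278T, hKCNQ4 or hKCNQ5; KCNQ2/3 at 1:1 cDNA ratio. Pipette solution 145 mM KCl, 5 mM MgATP, pH 7.3; bath 140 mM NaCl, 5 mM KCl, pH 7.4, under perfusion. V1/2 from Boltzmann fits; I/I0 is current amplitude with versus without compound; n = 4−6.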

[2] = molecular target: T1, Potassium voltage-gated channel subfamily KQT member 4 (Homo sapiens) (UniProt P56696); test: Agonist activity at human KCNQ4 channel expressed in CHO cells assessed as amplitude change of outward current at 10 uM by patch clamp method; assay type: cell-based; conditions: filed as agonist; outline: as §1
T1 sequence (whole entry): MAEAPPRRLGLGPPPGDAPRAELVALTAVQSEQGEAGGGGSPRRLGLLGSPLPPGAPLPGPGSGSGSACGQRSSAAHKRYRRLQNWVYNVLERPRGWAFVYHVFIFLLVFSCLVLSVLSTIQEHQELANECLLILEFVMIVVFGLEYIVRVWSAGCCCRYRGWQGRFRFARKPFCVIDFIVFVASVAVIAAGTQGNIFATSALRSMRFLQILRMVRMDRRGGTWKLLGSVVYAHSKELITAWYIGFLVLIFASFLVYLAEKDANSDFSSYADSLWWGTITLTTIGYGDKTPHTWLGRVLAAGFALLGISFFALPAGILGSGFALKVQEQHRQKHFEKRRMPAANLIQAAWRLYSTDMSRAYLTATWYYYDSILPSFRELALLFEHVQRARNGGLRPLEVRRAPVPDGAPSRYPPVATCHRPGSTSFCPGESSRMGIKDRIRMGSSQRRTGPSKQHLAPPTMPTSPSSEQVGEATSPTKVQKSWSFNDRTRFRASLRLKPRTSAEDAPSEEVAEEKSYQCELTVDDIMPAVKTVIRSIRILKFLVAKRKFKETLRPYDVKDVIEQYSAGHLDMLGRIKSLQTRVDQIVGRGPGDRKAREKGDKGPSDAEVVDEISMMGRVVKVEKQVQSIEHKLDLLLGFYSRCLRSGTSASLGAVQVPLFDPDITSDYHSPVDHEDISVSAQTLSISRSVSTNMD

[3] = Cmax in Kunming mouse brain at 5 mg/kg, po measured upto 24 hrs by LC-MS/MS method; assay type: ADME, organism-based; design: dose 5 mg/kg, time < 24 hrs, route po
Outline: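 KM male mice (18−24 g), fasted 12 h before and 2 h after dosing. HN37 given orally at 5 mg/kg in 5% DMSO/5% Tween 80/90% saline, or iv at 2 mg/kg after dilution in saline with 1% Tween 80; n = 3 per time point. Blood sampled 0.25–24 h (from 0.083 h after iv); whole brain taken after oral dosing. Plasma and brain extracted with acetonitrile, quantified by LC−MS/MS; AUC0−t by trapezoidal method.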

[4] = Half life in Kunming mouse plasma at 5 mg/kg, po measured upto 24 hrs by LC-MS/MS method; assay type: ADME, organism-based
Outline: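 Male KM mice (18−24 g) fasted 12 h before and 2 h after dosing, given 5 mg/kg orally in 5% DMSO/5% Tween 80/90% normal saline (n = 3 per time point). Aortic blood taken at 0.25–24 h and whole brain collected. Acetonitrile extraction with internal standard, then LC−MS/MS. Bioavailability calculated against the 2 mg/kg i.v. arm.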

[5] = Half life in Kunming mouse plasma at 2 mg/kg, iv measured upto 24 hrs by LC-MS/MS method; assay type: ADME, organism-based
Outline: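 Male KM mice (n = 3 per time point) given 2 mg/kg i.v. in normal saline with 1% Tween 80, diluted from the oral formulation. Retro-orbital plexus blood taken at 0.083–24 h. Plasma extracted with acetonitrile plus internal standard and assayed by LC−MS/MS.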

[6] = Cmax in Sprague-Dawley rat brain at 6 mg/kg, po measured upto 24 hrs by LC-MS/MS method; assay type: ADME, organism-based; design: time < 24 hrs, dose 6 mg/kg, route po
Outline: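 Male SD rats (180−220 g) given single oral doses of 2, 6 and 20 mg/kg; handled as in the mouse PK study (fasted 12 h before and 2 h after dosing, 5% DMSO/5% Tween 80/90% saline formulation). In a separate 6 mg/kg p.o. set, blood and brain were sampled together. Plasma and brain levels by LC−MS/MS.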

CYP3A4 = CYP3A4 (Homo sapiens, UniProt P08684); test: Inhibition of human liver microsome CYP3A4 at 0.10 to 50 uM preincubated with NADPH for 0.5 hrs followed by substrate addition by LC-MS/MS method relative to control; assay type: ADME; conditions: liver microsomes, dose 0.1-50 µM
Outline: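 Human liver microsomes preincubated 0.5 h with 0.10−50 μM compound, with or without NADPH, then CYP-specific probe substrates added (CYP3A4 with midazolam 1′-hydroxylation and with testosterone 6β-hydroxylation). Metabolites quantified by LC−MS/MS; % activity remaining computed against no-compound control. IC50 fitted by Probit model; ratio = IC50(−NADPH)/IC50(+NADPH).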

Cytochrome P450 3A4 = Cytochrome P450 3A4 (Homo sapiens, UniProt P08684); test: Time dependent inhibition of human liver microsome CYP3A4 preincubated for 0.5 hrs in presence or absence of NADPH followed by testosterone addition by LC-MS/MS method; assay type: ADME, microsomes
Outline: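 Human liver microsomes preincubated 0.5 h with 0.10–50 μM test compound, with or without NADPH, then CYP-specific probe substrate added and incubation continued. Metabolite measured by LC-MS/MS; % activity remaining relative to no-compound control; IC50 fitted by Probit model. For CYP3A4, midazolam 1′-hydroxylation and testosterone 6β-hydroxylation were read separately.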

CYP2C19 = CYP2C19 (Homo sapiens, UniProt P33261); test: Ratio of IC50 for human liver microsome CYP2C19 in absence of NADPH to IC50 for human liver microsome CYP2C19 in presence of NADPH; conditions: liver microsomes, read-out: Ratio IC50
CYP1A2 = CYP1A2 (Homo sapiens, UniProt P05177); test: Ratio of IC50 for human liver microsome CYP1A2 in absence of NADPH to IC50 for human liver microsome CYP1A2 in presence of NADPH; conditions: liver microsomes, read-out: Ratio IC50
CYP2C8 = CYP2C8 (Homo sapiens, UniProt P10632); test: Ratio of IC50 for human liver microsome CYP2C8 in absence of NADPH to IC50 for human liver microsome CYP2C8 in presence of NADPH; conditions: liver microsomes, read-out: Ratio IC50
CHO = test: Agonist activity at rat KCNQ3 A278T mutant expressed in CHO cells assessed as amplitude change of outward current at 0.1 uM by patch clamp method; assay type: cell-based; conditions: filed as agonist; outline: as §1
[7] = Neurotoxicity in Kunming mouse assessed as motor impairment rate at 200 mg/kg, po after 1 hr by rotarod test; assay type: toxicity, organism-based; conditions: in vivo
Outline: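 Male KM mice dosed intragastrically with compound freshly suspended in 0.5% CMC-Na. Rotarod performance scored 1 h after dosing as the fraction of animals showing motor impairment. Fisher's exact test versus vehicle; TD50 from nonlinear dose−response fit.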

CYP1A2, sequence (P05177 whole entry): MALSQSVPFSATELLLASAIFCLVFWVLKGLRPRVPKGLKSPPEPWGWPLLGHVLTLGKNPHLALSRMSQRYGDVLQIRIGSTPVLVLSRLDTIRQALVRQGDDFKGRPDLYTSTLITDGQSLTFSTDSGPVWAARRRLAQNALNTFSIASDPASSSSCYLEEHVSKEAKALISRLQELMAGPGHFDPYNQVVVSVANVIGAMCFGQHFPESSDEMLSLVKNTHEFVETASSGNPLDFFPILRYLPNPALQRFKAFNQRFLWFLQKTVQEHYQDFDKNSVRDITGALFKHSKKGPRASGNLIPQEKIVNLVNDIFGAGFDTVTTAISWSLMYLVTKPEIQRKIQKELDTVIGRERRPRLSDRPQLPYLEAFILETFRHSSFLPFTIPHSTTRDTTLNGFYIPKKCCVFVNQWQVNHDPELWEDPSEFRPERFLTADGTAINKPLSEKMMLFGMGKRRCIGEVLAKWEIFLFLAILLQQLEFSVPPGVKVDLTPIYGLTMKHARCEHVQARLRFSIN
CYP2C19, sequence (P33261 whole entry): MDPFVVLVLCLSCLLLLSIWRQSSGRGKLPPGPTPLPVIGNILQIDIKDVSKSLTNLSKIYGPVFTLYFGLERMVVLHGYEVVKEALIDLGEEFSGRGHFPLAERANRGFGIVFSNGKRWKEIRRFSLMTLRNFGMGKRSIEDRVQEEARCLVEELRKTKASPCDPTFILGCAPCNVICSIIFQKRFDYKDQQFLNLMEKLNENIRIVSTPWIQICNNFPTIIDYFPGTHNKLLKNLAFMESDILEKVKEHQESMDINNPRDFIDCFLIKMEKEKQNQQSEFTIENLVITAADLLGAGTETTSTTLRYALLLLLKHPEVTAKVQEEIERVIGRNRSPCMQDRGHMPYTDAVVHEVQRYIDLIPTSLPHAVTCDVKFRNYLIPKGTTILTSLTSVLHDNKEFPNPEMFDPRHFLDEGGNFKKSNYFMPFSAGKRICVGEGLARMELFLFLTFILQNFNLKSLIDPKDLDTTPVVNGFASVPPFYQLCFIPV
CYP2C8, sequence (P10632 whole entry): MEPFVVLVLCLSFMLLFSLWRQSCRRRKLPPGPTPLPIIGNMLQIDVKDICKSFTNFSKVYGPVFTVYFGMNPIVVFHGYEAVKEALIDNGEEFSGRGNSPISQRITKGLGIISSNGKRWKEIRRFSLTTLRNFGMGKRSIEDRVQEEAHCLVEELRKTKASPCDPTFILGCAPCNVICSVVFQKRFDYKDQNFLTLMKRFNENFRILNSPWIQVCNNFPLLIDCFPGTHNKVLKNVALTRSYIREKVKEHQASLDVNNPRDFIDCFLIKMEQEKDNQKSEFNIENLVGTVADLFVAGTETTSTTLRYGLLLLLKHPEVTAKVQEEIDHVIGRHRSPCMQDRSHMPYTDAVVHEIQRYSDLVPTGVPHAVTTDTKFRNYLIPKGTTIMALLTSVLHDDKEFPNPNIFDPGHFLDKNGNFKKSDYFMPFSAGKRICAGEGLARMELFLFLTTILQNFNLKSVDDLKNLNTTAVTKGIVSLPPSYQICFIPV
CYP3A4, sequence (P08684 whole entry): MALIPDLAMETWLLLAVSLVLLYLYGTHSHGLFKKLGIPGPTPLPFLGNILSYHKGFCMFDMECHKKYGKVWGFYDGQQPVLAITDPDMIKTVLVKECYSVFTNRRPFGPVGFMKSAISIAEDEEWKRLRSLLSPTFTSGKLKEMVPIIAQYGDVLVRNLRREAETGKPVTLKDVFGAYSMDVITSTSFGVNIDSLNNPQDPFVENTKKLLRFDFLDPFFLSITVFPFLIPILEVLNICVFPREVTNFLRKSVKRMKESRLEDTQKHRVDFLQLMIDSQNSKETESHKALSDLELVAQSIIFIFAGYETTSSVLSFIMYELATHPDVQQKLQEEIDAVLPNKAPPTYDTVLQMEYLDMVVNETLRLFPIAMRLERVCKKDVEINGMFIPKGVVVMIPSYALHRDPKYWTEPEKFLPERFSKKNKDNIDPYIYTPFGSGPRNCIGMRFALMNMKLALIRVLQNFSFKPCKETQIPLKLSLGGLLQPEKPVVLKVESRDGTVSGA
Cytochrome P450 3A4, sequence (P08684 whole entry): as above

SMILES | Activity [1] | Activity [2] | Cmax [3] | half-life [4] | half-life [5] | Cmax [6] | inhibition at 0.5 h, up to 50 µM (CYP3A4) | IC50 (Cytochrome P450 3A4) | IC50 shift (CYP2C19) | IC50 shift (CYP1A2) | IC50 shift (CYP2C8) | Activity (CHO) | Activity [7]
CCOC(=O)Nc1ccc(NCc2ccc(F)cc2)cc1N [EZOGABINE] | 1.97 | 2.85 | – | – | – | – | – | – | – | – | – | – | –
C#CCN(Cc1ccc(F)cc1)c1cc(C)c(NC(=O)OC)c(C)c1 | – | – | 263 ng/mL | 1.95 h | 0.8 h | 578 ng/mL | < 25% | > 50 µM | < 1.5 | > 1.5 | > 1.5 | 2.1 | 100%
